The target in test [1] is T1, Poly [ADP-ribose] polymerase 1 (Homo sapiens, UniProt P09874).
Test [2] deals with A2780. The test is described as follows: Potentiation of growth inhibition of A2780 by compound alone in experiment 1. It is filed as functional, cell-based. Particulars: Homo sapiens; call rule not given here. The method, boiled down: (§1)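 A2780 cells were grown in HEPES-RPMI 1640 + 10% FCS and seeded at 2.0–2.5 × 10^3 per well. After overnight attachment (16–24 h) they were exposed for 72 h to graded temozolomide or topotecan ± 10 μM PARP inhibitor (1% DMSO). Sulforhodamine B read at 570 nm, 5 replicate wells, % of matched control. IC50 by nonlinear regression; potentiation is IC50 alone over IC50 with inhibitor.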

Test [3] deals with A2780. The test is described as follows: Potentiation of growth inhibition of A2780 cells by compound alone in experiment 2. It counts as functional, cell-based. The note with it: Homo sapiens. The method, boiled down: as §1
Test [4] deals with A2780. The test is described as follows: Potentiation of growth inhibition of A2780 cells along with 10 uM NU1085 in experiment 1. Particulars: Homo sapiens. It is filed as functional, cell-based. The method in brief:
as §1

For test [5], the system named is A2780. The test is described as follows: Potentiation of growth inhibition of A2780 cells along with 10 uM NU1085 in experiment 2. It counts as functional, cell-based. The note with it: Homo sapiens. The method in brief:
as §1

For test [6], the system named is A2780. The test is described as follows: Potentiation factor at 50% growth inhibition (IC50 of compound to that of compound along with PARP inhibitor) in experiment 1. It is filed as functional, Homo sapiens. The method in brief: as §1
Test [7] deals with A2780. The test is described as follows: Potentiation factor at 50% growth inhibition (IC50 of compound to that of compound along with PARP inhibitor) in experiment 2. It is filed as functional, Homo sapiens. The method, boiled down: as §1
For test [8], the target named is T1, Poly [ADP-ribose] polymerase 1. Kind of test: In vitro inhibition against human full length PARP protein; IA means inactive. The method, boiled down: (§2)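 Baculovirus-expressed, purified human full-length PARP (20 nM) with DNase I-activated calf thymus DNA (10 μg/mL) and NAD+ (500 μM, with [32P]NAD+). Run in 50 mM Tris pH 8.0, 10 mM MgCl2, 1 mM TCEP, 2% DMSO, 25 °C, 5 min (linear to 8 min). Stopped with ice-cold TCA and filtered. Acid-insoluble [32P]ADP-ribose read by phosphorimager. Ki from competitive-inhibition fit; tight-binding equation where needed.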

The subject of test [9] is A2780. Kind of test: Potentiation of growth inhibition of A2780 cells by compound alone in experiment 1. The note with it: Homo sapiens. It is filed as functional, cell-based. The method, boiled down:
as §1

Test [10] addresses T1, Poly [ADP-ribose] polymerase 1. Kind of test: In vitro inhibition against human full length PARP protein. The method, boiled down:
as §2

Here are results for 37 compounds from ChEMBL document CHEMBL1132951, “Resistance-modifying agents. 9. Synthesis and biological properties of benzimidazole inhibitors of the DNA repair enzyme poly(ADP-ribose) polymerase” (J Med Chem, 2000).

SMILES strings stand for the structures.

T1 sequence (P09874 whole entry): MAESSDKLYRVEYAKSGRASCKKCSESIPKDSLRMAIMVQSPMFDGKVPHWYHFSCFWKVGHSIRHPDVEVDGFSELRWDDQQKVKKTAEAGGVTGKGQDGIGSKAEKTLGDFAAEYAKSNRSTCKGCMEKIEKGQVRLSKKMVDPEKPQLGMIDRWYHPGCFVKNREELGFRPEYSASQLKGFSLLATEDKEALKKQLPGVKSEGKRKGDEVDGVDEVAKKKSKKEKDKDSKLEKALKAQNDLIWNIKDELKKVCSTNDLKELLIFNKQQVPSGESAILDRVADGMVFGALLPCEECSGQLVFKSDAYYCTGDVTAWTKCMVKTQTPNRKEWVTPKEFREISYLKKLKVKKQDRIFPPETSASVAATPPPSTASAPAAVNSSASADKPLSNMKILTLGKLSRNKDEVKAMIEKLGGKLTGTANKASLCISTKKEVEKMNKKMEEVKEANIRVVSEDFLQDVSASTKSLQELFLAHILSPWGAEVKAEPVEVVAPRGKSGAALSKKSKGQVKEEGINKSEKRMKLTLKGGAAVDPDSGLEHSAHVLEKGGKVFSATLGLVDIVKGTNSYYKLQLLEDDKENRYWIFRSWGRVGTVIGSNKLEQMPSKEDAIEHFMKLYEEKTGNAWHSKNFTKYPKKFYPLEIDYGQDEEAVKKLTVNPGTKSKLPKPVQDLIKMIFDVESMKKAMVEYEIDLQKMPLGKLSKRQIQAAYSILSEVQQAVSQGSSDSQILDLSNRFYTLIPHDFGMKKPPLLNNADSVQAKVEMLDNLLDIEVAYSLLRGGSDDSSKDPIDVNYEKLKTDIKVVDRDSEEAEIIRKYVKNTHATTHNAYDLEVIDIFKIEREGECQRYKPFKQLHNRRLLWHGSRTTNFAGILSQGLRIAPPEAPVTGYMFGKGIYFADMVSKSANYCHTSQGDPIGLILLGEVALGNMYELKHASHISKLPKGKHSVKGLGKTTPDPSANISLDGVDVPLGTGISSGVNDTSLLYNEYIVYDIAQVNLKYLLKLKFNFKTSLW

In test [1], `N#Cc1ccc(-c2nc3c(C(N)=O)cccc3[nH]2)cc1` registered a Ki of 4 nM. In turn, `COc1ccc(-c2nc3c(C(N)=O)cccc3[nH]2)cc1OC` showed an inhibitory constant (Ki) in test [1] of 5.4 nM.

As to `NC(=O)c1cccc2[nH]c(-c3ccccc3C(F)(F)F)nc12`, the inhibition constant Ki in test [1] is 190 nM. On the same count and under the same terms, as for `COc1cc(-c2nc3c(C(N)=O)cccc3[nH]2)ccc1O`, the figure is 13 nM. Still for that read-out and setting: next, `NC(=O)c1cccc2nc(-c3ccc(O)cc3)[nH]c12`: 6 nM; `CN(C)c1ccc(-c2nc3c(C(N)=O)cccc3[nH]2)cc1`: 5.8 nM. On the same count and under the same terms, as for `NC(=O)c1cccc2[nH]c(-c3ccccc3Cl)nc12`, the figure is 9.4 nM; as for `NC(=O)c1cccc2nc(-c3ccc(N)cc3)[nH]c12`, 11 nM. In the case of `NC(=O)c1cccc2[nH]c(-c3cccc(C(F)(F)F)c3)nc12`, the Ki in test [1] was 8 nM. Same read-out and setting: next, `NC(=O)c1cccc2[nH]c(-c3cccc(CO)c3)nc12`: 6.8 nM. On the same count and under the same terms, next, `COc1cc(-c2nc3c(C(N)=O)cccc3[nH]2)cc(OC)c1OC`: 136 nM.

`COc1ccc(-c2nc3c(C(N)=O)cccc3n2C)cc1` showed an inhibitory constant (Ki) in [1] of 32 nM.

Consider `Cc1nc2c(C(N)=O)cccc2[nH]1`, for which the Ki in test [1] was found to be 99 nM.

Regarding `NC(=O)c1cccc2[nH]c(-c3ccccc3CO)nc12`, the affinity in test [1], expressed as Ki, was 10.6 nM. With `Cn1nnc2c(C(N)=O)ncn2c1=O` [TEMOZOLOMIDE], the IC50 worked out at 525000 nM in the test with A2780 [2], 368000 nM with A2780 [3], 188000 nM in the test on A2780 [4] and 183000 nM with A2780 [5]. Besides, the PF50 in the test with A2780 [6] stood at 2.8; with A2780 [7] it was 2. As to `NC(=O)c1cccc2[nH]c(-c3cccc(Cl)c3)nc12`, in test [1], the affinity, expressed as Ki, was 8.4 nM. For the compound `NC(=O)c1cccc2[nH]cnc12`, the inhibition constant (Ki) in [1] worked out at 95 nM. Same read-out and setting: next, `C=CCOc1cc(-c2nc3c(C(N)=O)cccc3[nH]2)ccc1OC`: 9.4 nM; `NC(=O)c1cccc2[nH]c(-c3ccc4c(c3)OCO4)nc12`: 5.9 nM; `NC(=O)c1cccc2[nH]c(-c3cccc(O)c3)nc12`: 6.3 nM. In the case of `CNC(=O)c1cccc2[nH]c(-c3ccc(O)cc3)nc12`, in [8], the Ki result is given as “Not Active”.

`COc1ccc(-c2nc3c(C(N)=O)cccc3n2C(=O)OCc2ccccc2)cc1` showed a Ki in test [1] of 530 nM. Still for that read-out and setting: next, `NC(=O)c1cccc2[nH]c(-c3ccc(CO)cc3)nc12`: 1.6 nM. As to `CC[C@@]1(O)C(=O)OCc2c1cc1n(c2=O)Cc2cc3c(CN(C)C)c(O)ccc3nc2-1` [TOPOTECAN], the half-maximal inhibitory concentration (IC50) in the test on A2780 [9] came to 22600 nM; with A2780 [3] it was 22000 nM; with A2780 [4], 7800 nM; in the test on A2780 [5], 8700 nM. Besides, the PF50 is 2.9 in the test on A2780 [6] and 2.5 with A2780 [7]. In test [1], `NC(=O)c1cccc2nc(-c3ccc(Cl)cc3)[nH]c12` yielded an inhibition constant Ki of 3 nM. Still for that read-out and setting: next, `O=C(O)c1cccc2[nH]c(-c3ccc(O)cc3)nc12`: 10000 nM; `CC(C)[Si](OCc1ccc(-c2nc3c(C(N)=O)cccc3[nH]2)cc1)(C(C)C)C(C)C`: 85 nM. Still for that read-out and setting: as for `COc1ccc(-c2nc3c(C(N)=O)cccc3[nH]2)cc1`, the figure is 6.8 nM. The same measure, in the same setting: next, `COc1ccccc1-c1nc2c(C(N)=O)cccc2[nH]1`: 126 nM. `NC(=O)c1cccc2[nH]c(-c3ccc([N+](=O)[O-])cc3)nc12` displayed an inhibition constant (Ki) in [10] of 8 nM. As for `NC(=O)c1cccc2[nH]c(-c3ccc(C(F)(F)F)cc3)nc12`, the affinity in [1], expressed as Ki, was 1.2 nM. Still for that read-out and setting: next, `NC(=O)c1cccc2[nH]c(C(F)(F)F)nc12`: 350 nM. As for `NC(=O)c1cccc2[nH]c(-c3ccccc3F)nc12`, in test [1], affinity was put at a Ki of 9 nM. Still for that read-out and setting: next, `NC(=O)c1cccc2[nH]c(-c3ccc(C(=O)O)cc3)nc12`: 290 nM; `COc1ccc(-c2nc3c(C(N)=O)cccc3[nH]2)cc1O`: 2 nM.

Consider `CCOC(=O)c1ccc(-c2nc3c(C(N)=O)cccc3[nH]2)cc1`, for which affinity in [1] was put at a Ki of 8.1 nM. Turning to `CNC(=O)c1cccc2[nH]c(-c3ccc(OC)cc3)nc12`, the Ki result in test [8] was “Not Active”.

The term Ki denotes the dissociation constant of the complex between target and ligand, obtained from inhibition or displacement. Low values mean tighter binding, high ones weaker binding. In general, IC50 refers to the midpoint of a concentration-inhibition curve.
